Screening data from PubChem.
Hits are enriched below; roughly 2.9% of the tested compounds scored in any of these assays.
TRPC6 act: mouse TRPC6 channel activation; HEK293-TRPC6 membrane potential dye fluorescence; hits give high values; B-score at 10 µM; actives 0.13% (n = 310,000);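 active means B-score of the integrated fluorescence ratio above library mean plus 3 SD, and starting fluorescence ratio within library mean plus 5 SD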;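 further: higher score means more depolarization so channel activation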
Target sequence (Q61143 whole entry, looked up): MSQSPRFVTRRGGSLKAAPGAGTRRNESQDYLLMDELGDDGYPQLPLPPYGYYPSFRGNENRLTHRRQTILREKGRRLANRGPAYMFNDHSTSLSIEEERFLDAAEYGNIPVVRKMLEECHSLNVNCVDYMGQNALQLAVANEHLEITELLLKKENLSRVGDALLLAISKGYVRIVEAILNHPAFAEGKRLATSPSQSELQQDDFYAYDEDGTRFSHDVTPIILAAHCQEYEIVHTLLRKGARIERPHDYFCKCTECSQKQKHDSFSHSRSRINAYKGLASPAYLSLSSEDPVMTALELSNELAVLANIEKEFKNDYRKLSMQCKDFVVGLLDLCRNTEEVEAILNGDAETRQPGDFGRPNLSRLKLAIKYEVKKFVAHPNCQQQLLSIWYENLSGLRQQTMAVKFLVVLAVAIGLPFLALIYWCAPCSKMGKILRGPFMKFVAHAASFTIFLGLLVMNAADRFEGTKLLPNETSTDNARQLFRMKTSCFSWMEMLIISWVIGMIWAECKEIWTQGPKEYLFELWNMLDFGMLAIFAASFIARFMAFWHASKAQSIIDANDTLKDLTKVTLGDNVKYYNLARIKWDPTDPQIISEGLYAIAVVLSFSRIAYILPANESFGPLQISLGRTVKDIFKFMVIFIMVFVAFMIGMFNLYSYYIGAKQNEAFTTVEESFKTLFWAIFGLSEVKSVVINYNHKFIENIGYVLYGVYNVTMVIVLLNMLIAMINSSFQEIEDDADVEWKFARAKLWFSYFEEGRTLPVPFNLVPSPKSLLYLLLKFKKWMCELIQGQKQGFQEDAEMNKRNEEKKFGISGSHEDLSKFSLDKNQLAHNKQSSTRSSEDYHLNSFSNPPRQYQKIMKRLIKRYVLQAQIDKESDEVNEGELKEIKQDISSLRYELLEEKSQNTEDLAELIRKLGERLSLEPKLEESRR
TRPC4 act: opens the mouse TRPC4 cation channel; HEK293 TRPC4beta/mu-opioid, Fluo4 calcium fluorescence; hits give high values; AID 2237; B-score at 10 µM; actives 0.49% (n = 310,000);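 active means B-score above 5 SD of library B-scores, and initial fluorescence ratio not above library mean plus 5 SD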;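 further: positive B-score marks a calcium rise read as TRPC4 activation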
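Material: TRPC4beta and mu-opioid receptor HEK293 stable cells | Incubation: 45 min room-temperature Fluo4 loading, 110 s read | Detection: Kinetic Fluo4 calcium fluorescence | Measure: Integrated baseline-normalised fluorescence ratio, converted to per-well B score | Benchmarks: Low control buffer alone, high control maximal DAMGO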
TRPC6 inhibitor: blocks the mouse TRPC6 cation channel | HEK293-TRPC6, membrane potential dye, ACh-evoked depolarization; hits give low values | B-score at 10 µM | actives 1.1% (n = 310,000) | AID 2553;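 active means B-score under library mean minus 3 SD, initial fluorescence not abnormally high, positive integrated signal ratio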;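 further: B-score derived from integrated fluorescence ratio over the kinetic read; more negative B-score means stronger inhibition of depolarization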
TRPC4 PAM: allosteric potentiators of mouse TRPC4 channel. B-score at 10 µM. HEK293 TRPC4beta/mu-opioid, DAMGO EC20, Fluo-4 Ca2+ flux; hits give high values. AID 2227. actives 0.42% (n = 310,000);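 active means B-score of calcium response area above 5 SD of library B-scores, with initial fluorescence ratio within 5 SD of library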;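 further: B-score of integrated fluorescence ratio over time as area under calcium response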
TRPC4 inh: inhibitors of mouse TRPC4 channel; Q9QUQ5; B-score at 10 µM; actives 0.39% (n = 300,000); HEK293 TRPC4beta/mu-opioid, DAMGO-evoked Fluo4 calcium flux; hits give low values;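 active means B-score over 3 SD under the library average, no early fluorescence shift, positive overall ratio signal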
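Assay system: Stable TRPC4beta/mu-opioid receptor HEK293 cells | Reagent: DAMGO in two steps, submaximal then maximal | Compound dosing: Single concentration per test compound | Signal: Fluo4 Ca2+ flux fluorescence | Evaluation: Per-well B score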
Kir21 block: inhibitors of mouse Kir2.1 inward-rectifier potassium channel; B-score at 10 µM; actives 0.85% (n = 310,000); P35561; AID 1672; HEK293-Kir2.1, FluxOR thallium flux fluorescence; hits give low values;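 active means fluorescence ratio B-score at or below minus 3 SD of library scores, with starting-brightness B-score within 2 SD, cut at about -4.2 in these data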;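 further: channel flux triggered by added potassium and thallium sulfate stimulus; B-score of peak minus minimum fluorescence over baseline after thallium stimulus; more negative B-score means stronger Kir2.1 block with less thallium influx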
* = called active by the depositor; i = inactive.

SMILES	TRPC6 act	TRPC4 act	TRPC6 inhibitor	TRPC4 PAM	TRPC4 inh	Kir21 block
COc1ccc(NC(=S)N2CCC(C(=O)c3ccc(C)cc3)CC2)c(OC)c1	i	i	i	i	i	0.19
COc1ccc(N=Nc2ccc(O)c3ncccc23)cc1	i	i	i	i	i	-1.33
Cc1occc1C(=O)Nc1nnc(C(F)(F)F)s1	i	i	i	i	i	1.35
CCCn1nnnc1NCc1ccccc1OCc1ccc(F)cc1	i	i	i	i	i	-1.29
CCn1ccnc1CNC(=O)c1ccc2oc(CCCc3ccccc3)nc2c1	i	i	i	i	-6*	-1.01
O=C1c2ccccc2C(=O)N1CCc1nc(-c2ccccn2)no1	i	i	i	i	i	-0.56
CCN1CCN(CC(=O)Nc2cc(C)on2)CC1	i	i	i	i	i	0.23
C=CCOc1ccc(/C=C2\SC(=S)N(NS(=O)(=O)c3ccc(C)cc3)C2=O)cc1	i	i	i	12*	i	-1.29
CC1OC(O[C@H]2CC[C@]3(C)C4C=C[C@]56OC[C@@]7(CC[C@@H](C)[C@H](C)C75)[C@H](O)C[C@@]6(C)[C@]4(C)CC[C@H]3C2(C)C)C(OC2OC(CO)C(O)C(O)C2OC2OCC(O)C(O)C2O)C(O)C1O (some centres not stated)	13.1*	356*	i	11*	i	-10.6
CC(c1ccccc1C(O)(c1ccccc1)c1ccccc1)N(C)C (configuration not stated)	i	103*	i	i	i	-6.23*
O=[N+]([O-])c1ccc(C2(O)CN(c3ccccc3)C3=[N+]2CCS3)cc1 (configuration not stated)	i	87*	i	i	-7*	-1.16
CCCCCN1C/C=C\C(c2ccc(OC)cc2)N(Cc2ccc(F)cc2)C(=O)C1 (configuration not stated)	i	i	i	i	i	-1.18
COc1ccccc1N1CCN(CC(O)COCc2cccs2)CC1 (configuration not stated)	i	i	i	i	i	-0.9
CCOC(=O)C1=C(C)NC(=S)NC1c1ccc(-c2cccc(Cl)c2C)o1 (configuration not stated)	i	i	i	i	i	0.61
CCCCCCCCn1c2c(c(=N)c3ccccc31)CCC2	i	i	i	i	i	-14.6*
Cc1ccc(C(CNS(=O)(=O)c2ccc([N+](=O)[O-])cc2)N2CCN(C)CC2)cc1 (configuration not stated)	i	i	i	i	-6*	-1.08
CC(C)(C)[C@]1(O)CCN2C[C@H]3c4ccccc4CCc4cccc(c43)[C@@H]2C1	i	61*	i	i	i	-1.29
Cc1cc(C)c2nc(N(CCCN(C)C)C(=O)C3=COCCO3)sc2c1	i	i	i	i	i	-2.81
N=c1c2c(n(Cc3ccc(Cl)cc3)c3c1CCC3)CCC2	i	i	i	i	-7*	-0.11
Cc1cc(C=O)c(C)n1-c1ccc(NC2CCCC2)c([N+](=O)[O-])c1	i	i	i	13*	i	0.74
Cc1ccc(C(=O)N2CCN(C(=O)CN3CCOCC3)C2)cc1	i	i	i	i	i	0.04
CCOC(=O)c1sc(NC(=O)CSc2nc(C)cc(C)c2C#N)c(C#N)c1C	i	i	i	i	i	1.11
CCOC(=O)C1(CCCc2ccccc2)CCN(Cc2cn(CC)nc2C)CC1	i	124*	i	i	i	-1.08
Cc1ccc(C2(O)CN(c3ccccc3)C3=[N+]2CCS3)cc1 (configuration not stated)	i	43*	i	i	-7*	-0.46
CCOC(=O)c1ccc2ncc(C(=O)OCC)c(NCCN3CCOCC3)c2c1	i	i	i	i	i	-1.62
SMILES	TRPC6 act	TRPC4 act	TRPC6 inhibitor	TRPC4 PAM	TRPC4 inh	Kir21 block
O=C(O)CSc1nnnn1C1CCCCC1	i	i	i	i	i	0
Cc1ccc(-c2cn(-c3ccccc3)c3[n+]2CCCS3)cc1	i	i	i	i	i	1.89
O=C(CSc1ccccc1)Nc1ccccc1N1CCOCC1	i	i	i	i	i	-8.52*
Cc1cc2ccc3ccccc3c2cc1CN(C)C	i	i	i	i	i	-13.5*
CC1CCN(CCCCOc2ccc(C(=O)c3ccccc3)cc2)CC1	i	i	i	i	i	-5.48*
CCN1CCCC1CNC(=O)c1cc2c(OC)cccc2[nH]1 (configuration not stated)	i	154*	i	i	i	0
CCCCN(C)CCCNC(=O)C1CCC(CNS(=O)(=O)c2c(C)cc(C)cc2C)CC1 (configuration not stated)	i	i	i	12*	i	1.89
COc1cccc(N2CC(C(=O)Nc3ccc(C(=O)OC(C)C)cc3)CC2=O)c1 (configuration not stated)	i	i	i	i	i	0.39
CCN(CC)C(=O)CSc1nc2ccc(NC(=O)CSc3nnc(COc4ccccc4C)n3C)cc2s1	i	i	i	i	i	-2.25
O=C(NC1CCCC1)C(c1ccncc1)N(Cc1ccco1)C(=O)c1ccc(-c2ccccc2)[nH]1 (configuration not stated)	i	i	i	i	i	-0.19
Cc1cc(N2CCCCC2)nc2ccccc12	i	i	i	i	-6*	-1.14
Cc1cc(C)c2ccc(Cl)cc2n1	i	i	i	i	i	2.25
O=C(CCNC(=O)N1CC(=O)Nc2ccccc21)NCCc1cccc(F)c1	i	i	i	i	i	-3.1
COc1ccc(CCNC(=O)c2cc3c(=O)n4cccc(C)c4nc3n(Cc3ccco3)c2=N)cc1OC	i	i	i	i	i	1.58
CC(=C/c1ccc(C(C)C)cc1)/C=N/NC(=O)c1ccncc1	i	i	i	i	i	0.65
CCOc1ccc(NC(=S)NC(C)CCc2ccccc2)cc1 (configuration not stated)	i	i	i	i	i	-0.18
CN(Cc1cn(Cc2ccccc2)nc1-c1ccc2c(c1)OCO2)Cc1nccn1C	i	i	i	i	i	0.06
COc1cccc(NS(=O)(=O)c2ccc(-n3cccn3)cc2)c1	i	i	i	i	i	1.17
